In ChEMBL document CHEMBL1140925, “Nuclear factor-kappaB mediated inhibition of cytokine production by imidazoline scaffolds” (J Med Chem, 2009) one finds Activity and Ratio data, which are given here for one molecule.

Data set [1] is described as follows: Cytotoxicity against human whole blood lymphocytes assessed as survival cell count in millions at 1 uM by trypan blue staining based hemocytometer.
The test system of data set [2] is HeLa. In words: Cell cycle arrest in TNF-alpha-stimulated human HeLa cells transfected with NFkappaB-Luc assessed as accumulation at diploid G1 phase at 5 uM after 8 hrs by propidium iodide-based flow cytometry. The data set is classed as functional. The method in brief:
(§1)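 HeLa NF-κB-luc cells (stable, hygromycin-selected) were treated with vehicle (1% DMSO) or compound at 40–0.2 µM final for 8 h at 37 °C, 5% CO2. Adherent cells were trypsinized, resuspended in PBS/50% FBS, fixed overnight in 70% ice-cold ethanol and washed with cold PBS/10% FBS, then analysed for cell cycle by flow cytometry.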
On the technique in general: A flow cytometer gives signals particle by particle.

Data set [3] relates to HeLa. In words: Effect on cell cycle arrest in human HeLa cells assessed as cell aggregate level at 20 uM after 8 hrs by propidium iodide-based flow cytometry. It counts as functional. The method in brief: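 Cells were exposed to vehicle (1% DMSO) or compound for 8 h at 37 °C, 5% CO₂. They were then trypsinized, resuspended in PBS with 50% FBS, fixed overnight in ice-cold 70% ethanol, and washed twice with ice-cold PBS containing 10% FBS before flow cytometric cell-cycle analysis.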

The test system of data set [4] is HeLa. In words: Cell cycle arrest in TNF-alpha-stimulated human HeLa cells transfected with NFkappaB-Luc assessed as accumulation at G2/G1 phase at 5 uM after 8 hrs by propidium iodide-based flow cytometry. The data set is classed as functional. The method in brief: as §1
The nature of data set [5]: Cytotoxicity against human whole blood IL-1-beta-stimulated lymphocytes assessed as survival cell count in millions at 3 uM by trypan blue staining based hemocytometer.
Data set [6] has as its system HeLa. In words: Effect on cell cycle arrest in TNF-alpha-stimulated human HeLa cells assessed as cell aggregate level at 10 uM after 8 hrs by propidium iodide-based flow cytometry. It counts as functional.
Data set [7] deals with HeLa. The experiment in a line: Cell cycle arrest in TNF-alpha-stimulated human HeLa cells transfected with NFkappaB-Luc assessed as accumulation at diploid G1 phase at 1 uM after 8 hrs by propidium iodide-based flow cytometry. The data set is classed as functional.

Take `CCOC(=O)[C@]1(c2ccccc2)N=C(c2ccccc2)N(Cc2ccccc2)[C@@H]1c1ccccc1` (racemic): the Activity in data set [1] came to 1.2 mL⁻¹; with HeLa [2], 66.37%; with HeLa [3], 0%; in data set [5] it was 1.28 mL⁻¹; in the data set with HeLa [6] it was 0%; in the data set on HeLa [7], 63.22%. Further, in the data set on HeLa [4], the Ratio stood at 1.91.
